In ChEMBL document CHEMBL5370638:
One block for each compound: values may come before it. Active and inactive are the calls of the source. The calls are words filed in the database; no cut-off is given here. Numbered stars: 1 amine (or outer) side, 2 acyl side, 3 side chain; on linkers, the order of the positions; unused ones are H or OH. Bridge positions count the residues as written; N and C are the ends. Square brackets hold non-standard residues; d marks the D form. Peptide text beside a SMILES is read from it. AMPB(E) = O=C(c1ccc(/N=N/c2ccc(CN[*:1])cc2)cc1)[*:2]; X3 = O=C(c1ccccc1/N=N\c1ccccc1C(=O)[*:2])[*:1]; X4 = O=C(c1ccccc1/N=N/c1ccccc1C(=O)[*:2])[*:1]; Dap = NC[C@H](N)C(=O)O

Key:
Assay type in all cases: functional, cell-based
HEK293 = test: Induction of C-terminal GFP-tagged V1b receptor internalization in HEK293 cells at 1 nM incubated for 60 mins by fluorescence microscopy analysis; settings: Homo sapiens
Method in brief: (§1)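 HEK293 cells stably expressing human V1bR with C-terminal GFP were plated overnight on poly-D-lysine coverslips and serum-starved for one day. Ligands in serum-free medium were applied for 60 min; the Z-form was diode-activated at 340 nm. Cells were fixed in 4% PFA, immunostained (anti-GFP, anti-pCREB, Hoechst) and imaged confocally. pCREB signal was normalized to medium-only controls; internalization was scored from GFP location.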

[1] = target: T1, Vasopressin V1b receptor (Homo sapiens) (UniProt P47901); test: Activation of human C-terminal GFP-tagged V1b receptor in HEK293 cells assessed as CREB phosphorylation at 1 nM incubated for 60 mins by immunostaining analysis; method in brief: as §1
T1 sequence (whole entry): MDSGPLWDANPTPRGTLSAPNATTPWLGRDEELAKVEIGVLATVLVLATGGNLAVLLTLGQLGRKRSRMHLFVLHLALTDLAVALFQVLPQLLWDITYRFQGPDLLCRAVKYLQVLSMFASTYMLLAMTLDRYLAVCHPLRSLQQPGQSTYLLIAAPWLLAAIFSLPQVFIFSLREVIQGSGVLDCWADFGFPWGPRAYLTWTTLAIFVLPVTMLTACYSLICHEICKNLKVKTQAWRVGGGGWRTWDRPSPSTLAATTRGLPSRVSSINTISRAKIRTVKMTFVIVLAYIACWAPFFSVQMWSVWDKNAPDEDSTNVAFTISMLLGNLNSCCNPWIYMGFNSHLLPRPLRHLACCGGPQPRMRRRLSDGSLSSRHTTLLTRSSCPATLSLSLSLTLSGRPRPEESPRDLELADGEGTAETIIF

[2] = target: Vasopressin V1a receptor (Homo sapiens) (UniProt P37288); test: Antagonist activity at human V1a receptor transfected in HEK293 cells at 10 uM relative to control; settings: filed as antagonist
Method in brief: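 V1aR-expressing HEK293 cells received VP (1 nM final) premixed with test compound (10 or 100 μM), incubated for 1 h at 37 °C. IP1 accumulation was measured by HTRF (665/615 nm) and normalized to basal (0%) and maximal VP (100%). […] At least three independent experiments were run, each in triplicate.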

[3] = target: Vasopressin V1a receptor (Homo sapiens) (UniProt P37288); test: Agonist activity at human V1a receptor transfected in HEK293 cells upto 10 uM incubated for 1 hr by IP-one HTRF assay
Method in brief: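 Stable HEK293 lines expressing hOTR, hV1aR or hV1bR (10,000 cells/well, 48 h) were preincubated in stimulation buffer for 15 min, then given ligand for 1 h at 37 °C. Z-forms were pre-irradiated at 340 nm for 1 min.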

Sequence of Vasopressin V1a receptor (Homo sapiens) (P37288 whole entry, looked up): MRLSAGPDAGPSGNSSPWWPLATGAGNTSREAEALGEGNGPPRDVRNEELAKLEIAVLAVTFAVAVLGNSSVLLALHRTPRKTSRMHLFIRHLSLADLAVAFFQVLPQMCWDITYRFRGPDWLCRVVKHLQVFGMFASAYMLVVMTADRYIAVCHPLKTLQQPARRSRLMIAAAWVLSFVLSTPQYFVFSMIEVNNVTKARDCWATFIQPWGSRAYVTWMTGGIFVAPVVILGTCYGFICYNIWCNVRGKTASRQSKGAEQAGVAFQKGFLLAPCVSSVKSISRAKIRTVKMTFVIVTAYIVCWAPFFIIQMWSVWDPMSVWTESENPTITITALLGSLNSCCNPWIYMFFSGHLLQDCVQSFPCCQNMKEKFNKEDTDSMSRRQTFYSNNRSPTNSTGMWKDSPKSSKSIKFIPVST

SMILES: NC(=O)CC[C@@H]1NC(=O)[C@H](Cc2ccc(/N=N\c3ccccc3)cc2)NC(=O)[C@H](Cc2ccc(O)cc2)NC(=O)[C@@H](N)CSSC[C@@H](C(=O)N2CCC[C@H]2C(=O)N[C@@H](CCCN=C(N)N)C(=O)NCC(N)=O)NC(=O)[C@H](CC(N)=O)NC1=O
Activity (HEK293): Active

SMILES: NC(=O)CC[C@@H]1NC(=O)[C@H](Cc2ccc(/N=N/c3ccccc3)cc2)NC(=O)[C@H](Cc2ccc(O)cc2)NC(=O)[C@@H](N)CSSC[C@@H](C(=O)N2CCC[C@H]2C(=O)N[C@@H](CCCN=C(N)N)C(=O)NCC(N)=O)NC(=O)[C@H](CC(N)=O)NC1=O
Activity [1]: inactive
Activity (HEK293): inactive

SMILES: NC(=O)CC[C@@H]1NC(=O)[C@H](Cc2ccccc2)NC(=O)[C@H](Cc2ccc(O)cc2)NC(=O)[C@@H](N)CSSC[C@@H](C(=O)NCc2ccc(/N=N/c3ccc(C(=O)N[C@@H](CCCN=C(N)N)C(=O)NCC(N)=O)cc3)cc2)NC(=O)[C@H](CC(N)=O)NC1=O (H-CYFQNC[AMPB(E)]RG-NH2; disulfide 1-6)
Activity [3]: inactive

SMILES: NC(=O)CC[C@@H]1NC(=O)[C@H](Cc2ccccc2)NC(=O)[C@H](Cc2ccc(O)cc2)NC(=O)[C@@H](N)CSSC[C@@H](C(=O)NCc2ccc(/N=N/c3ccc(C(=O)NCC(N)=O)cc3)cc2)NC(=O)[C@H](CC(N)=O)NC1=O (H-CYFQNC[AMPB(E)]G-NH2; disulfide 1-6)
Activity [3]: inactive

Continued, values first:

Activity [2]: Active
SMILES: NC(=O)CC[C@@H]1NC(=O)[C@H](Cc2ccccc2)NC(=O)[C@H](Cc2ccc(O)cc2)NC(=O)c2ccccc2/N=N\c2ccccc2C(=O)NC[C@@H](C(=O)N2CCC[C@H]2C(=O)N[C@@H](CCCN=C(N)N)C(=O)NCC(N)=O)NC(=O)[C@H](CC(N)=O)NC1=O (YFQN[Dap]PRG-NH2; linker N-5 via X3)

Activity [2]: Active
SMILES: NC(=O)CC[C@@H]1NC(=O)[C@H](Cc2ccccc2)NC(=O)[C@H](Cc2ccc(O)cc2)NC(=O)c2ccccc2/N=N/c2ccccc2C(=O)NC[C@@H](C(=O)N2CCC[C@H]2C(=O)N[C@@H](CCCN=C(N)N)C(=O)NCC(N)=O)NC(=O)[C@H](CC(N)=O)NC1=O (YFQN[Dap]PRG-NH2; linker N-5 via X4)
